Where a name gives a salt, the structure may show the parent alone. Active and inactive are the calls of the source. No cut-off for these calls is given here.

The target of data set [1] is T1, Extracellular calcium-sensing receptor (Homo sapiens) (UniProt P41180).
T1 sequence (whole entry): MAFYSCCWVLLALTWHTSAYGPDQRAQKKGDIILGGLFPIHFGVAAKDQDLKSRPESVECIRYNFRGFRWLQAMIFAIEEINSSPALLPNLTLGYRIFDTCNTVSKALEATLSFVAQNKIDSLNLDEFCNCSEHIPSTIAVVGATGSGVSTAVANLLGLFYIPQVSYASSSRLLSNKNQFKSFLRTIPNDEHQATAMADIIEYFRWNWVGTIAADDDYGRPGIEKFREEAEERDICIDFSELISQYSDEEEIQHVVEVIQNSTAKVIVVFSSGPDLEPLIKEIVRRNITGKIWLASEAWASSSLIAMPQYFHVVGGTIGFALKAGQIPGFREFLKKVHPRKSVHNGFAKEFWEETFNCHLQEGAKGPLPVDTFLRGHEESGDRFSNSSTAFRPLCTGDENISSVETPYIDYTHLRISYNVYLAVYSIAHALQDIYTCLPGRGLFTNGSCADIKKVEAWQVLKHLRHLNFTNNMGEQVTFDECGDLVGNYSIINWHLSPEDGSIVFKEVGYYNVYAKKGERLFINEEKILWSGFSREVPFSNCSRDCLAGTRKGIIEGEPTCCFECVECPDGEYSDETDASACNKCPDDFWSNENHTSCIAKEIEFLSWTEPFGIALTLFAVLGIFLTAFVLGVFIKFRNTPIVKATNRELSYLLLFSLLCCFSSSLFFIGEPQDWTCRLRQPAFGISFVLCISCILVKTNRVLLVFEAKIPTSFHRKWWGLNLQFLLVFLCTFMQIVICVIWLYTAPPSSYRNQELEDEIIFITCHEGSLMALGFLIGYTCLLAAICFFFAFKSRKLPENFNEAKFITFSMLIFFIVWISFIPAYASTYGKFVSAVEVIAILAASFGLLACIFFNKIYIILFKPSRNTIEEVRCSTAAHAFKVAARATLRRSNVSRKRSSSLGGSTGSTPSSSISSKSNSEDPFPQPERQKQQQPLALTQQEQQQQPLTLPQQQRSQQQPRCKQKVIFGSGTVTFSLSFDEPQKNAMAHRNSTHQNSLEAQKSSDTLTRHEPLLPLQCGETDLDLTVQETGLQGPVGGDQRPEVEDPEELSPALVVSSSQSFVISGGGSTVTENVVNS
As to the kind of experiment: Positive allosteric modulation of calcium sensing receptor by phosphatidyl inositol hydrolysis assay. It counts as functional.

Data set [2] addresses T1, Extracellular calcium-sensing receptor (Homo sapiens). As to the kind of experiment: Positive allosteric modulation of calcium sensing receptor by cell based assay relative to control. It counts as functional. The essentials: (§1)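 R-SAT cell-based functional assay; cells kept in DMEM with 0.8 mM MgCl2 and 1.6 mM CaCl2 to raise sensitivity. Means of at least three independent experiments, standard deviation reported.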

The target of data set [3] is T2, Extracellular calcium-sensing receptor (Homo sapiens, UniProt P41180).
T2 sequence (P41180 whole entry): T1 sequence (whole entry)
Description: Positive allosteric modulation of calcium sensing receptor by cell based assay. It counts as functional. The method in brief:
as §1

The target of data set [4] is T1, Extracellular calcium-sensing receptor (Homo sapiens). As to the kind of experiment: Positive allosteric modulation of calcium sensing receptor at 10 nM by cell based assay. It counts as functional.
Data set [5] shares this target. Description: Positive allosteric modulation of calcium sensing receptor at 10 nM by cell based assay relative to control. It counts as functional.
Data set [6] in a line: Intrinsic clearance in human liver microsomes. It counts as ADME, Microsome.
For a further data set, the species on record is Homo sapiens. Description: Activation of human GABAB receptor.
For another data set, the system named is Rattus norvegicus. Description: Reduction of parathyroid hormone level in Sprague-Dawley rat at up to 10 mg/kg, sc after 1 hr by ELISA. The data set is classed as functional, organism-based. Also on record: dose 10 mg/kg. The essentials:
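Male Sprague–Dawley rats dosed subcutaneously; blood sampled 1 h post-dose and plasma PTH measured by ELISA.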
(In general: An ELISA detects its analyte on a solid surface through an enzyme-linked reagent.)

The target of data set [7] is T3, Parathyroid hormone/parathyroid hormone-related peptide receptor (Homo sapiens) (UniProt Q03431).
T3 sequence (whole entry): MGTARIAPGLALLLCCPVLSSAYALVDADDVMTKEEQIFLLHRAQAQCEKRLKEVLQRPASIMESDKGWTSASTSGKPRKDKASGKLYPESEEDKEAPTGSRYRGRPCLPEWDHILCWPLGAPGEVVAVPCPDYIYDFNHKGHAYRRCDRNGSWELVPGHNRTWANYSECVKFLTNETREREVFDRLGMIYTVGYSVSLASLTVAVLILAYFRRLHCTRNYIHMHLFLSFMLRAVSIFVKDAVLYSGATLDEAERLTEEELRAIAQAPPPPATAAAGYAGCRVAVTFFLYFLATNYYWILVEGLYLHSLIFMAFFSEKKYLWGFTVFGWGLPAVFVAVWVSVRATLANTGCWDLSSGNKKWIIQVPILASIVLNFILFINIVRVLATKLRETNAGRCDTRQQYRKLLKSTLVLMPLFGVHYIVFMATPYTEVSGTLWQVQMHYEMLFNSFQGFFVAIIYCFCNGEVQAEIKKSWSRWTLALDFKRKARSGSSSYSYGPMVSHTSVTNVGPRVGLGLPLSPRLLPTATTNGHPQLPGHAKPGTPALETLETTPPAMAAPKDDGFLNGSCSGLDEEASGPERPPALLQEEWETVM
As to the kind of experiment: Activation of human PTH1 receptor.

For orientation: EC50 means the concentration at which the effect is half-maximal. Turning to `Cc1ccc([C@](C)(O)c2nc3ccccc3s2)c(C)c1`, the result in data set [1] was Active. Moreover, the Efficacy in data set [2] came to 83%. In addition, in data set [3], the EC50 was 10 nM.
For `Cc1cc(C(C)(O)c2nc3ccccc3s2)ccc1F` (stereo not given), the Efficacy in data set [2] was 62%. The EC50 in data set [3] was 158 nM.
Consider `Cc1ccc(C(C)c2nc3ccccc3s2)c(C)c1` (stereo not given), for which the Efficacy in data set [2] amounted to 88%. Further, in data set [3], the EC50 is 2510 nM.
For the compound `C=C(c1nc2ccccc2s1)c1ccc(C)cc1C`, the result in data set [4] and in data set [5] was inactive.
Take `Cc1cc(Cl)ccc1C(C)(O)c1nc2ccccc2s1` (stereo not given): in [2], the Efficacy came to 94%. Further, in data set [3], the EC50 is 31.6 nM.
`Cc1ccccc1C(C)(O)c1nc2ccccc2s1` (stereo not given): the Efficacy in data set [2] stood at 72%. The EC50 in [3] is 251 nM.
`COc1ccccc1C(C)(O)c1nc2ccccc2s1` (stereo not given): the Efficacy in [2] came to 26%. For the same compound, in data set [3], the EC50 was 3980 nM.
For the compound `OC(c1ccccc1)(c1ccc(Cl)c(Cl)c1)c1nc2ccccc2s1` (stereo not given), the outcome in data set [4] and in data set [5] was inactive.
For the compound `Cc1ccc(C(O)(c2nc3ccccc3s2)C2CC2)c(C)c1` (stereo not given), in data set [2], the Efficacy was 76%. In addition, the EC50 in data set [3] is 200 nM.
In general, microsomal CLint refers to a measure of how fast metabolising enzymes remove a compound, apart from limits set by blood flow. Consider `CC(O)(c1ccc(Cl)cc1)c1nc2ccccc2s1` (stereo not given), for which, in data set [6], the microsomal CLint was more than 200 µL/min/mg. Further, in data set [2], the Efficacy turned out to be 68%. In addition, the EC50 in [3] was 398 nM.
Regarding `Cc1cc(C)c2c(c1)C(O)(c1nc3ccccc3s1)CCC2` (stereo not given), the Efficacy in [2] is 81%. Moreover, the EC50 in data set [3] is 316 nM.
Consider `Cc1ccc(C(C)(O)c2nc3ccccc3s2)c(C)c1` (stereo not given), for which the result (in [1]; in the data set on Rattus norvegicus) was Active. The compound also returned a microsomal CLint in data set [6] of 396 µL/min/mg. In data set [2], the Efficacy was determined as 91%. Also, the EC50 in [3] was 25.1 nM. The outcome (in the data set listed under Homo sapiens; in data set [7]) was inactive.
For the compound `C[C@@H](NCCCc1cccc(C(F)(F)F)c1)c1cccc2ccccc12` [CINACALCET HYDROCHLORIDE], the Efficacy in [2] turned out to be 115%. Besides, the EC50 in data set [3] is 20 nM.
As for `CC(O)(c1nc2ccccc2s1)c1ccc(Cl)cc1Cl` (stereo not given), the microsomal CLint in [6] was 66 µL/min/mg. Also, in [2], the Efficacy came out at 82%. Besides, the EC50 in [3] is 100 nM.
Turning to `CC(O)(c1ccc(Cl)c(Cl)c1)c1nc2ccccc2s1` (stereo not given), in [2], the Efficacy came out at 62%. Further, the EC50 in [3] is 100 nM.
As for `Cc1ccc(C(O)c2nc3ccccc3s2)c(C)c1` (stereo not given), the result in data set [4] and in [5] was inactive.
On to `Cc1ccc([C@@](C)(O)c2nc3ccccc3s2)c(C)c1`, for which the outcome in data set [1] was Active. For the same compound, the Efficacy in data set [2] came to 79%. The EC50 in [3] is 79.4 nM.
Turning to `CC(O)(c1ccc2ccccc2c1)c1nc2ccccc2s1` (stereo not given), in [2], the Efficacy amounted to 53%. Moreover, the EC50 in data set [3] was 631 nM.

Values taken from ChEMBL document CHEMBL1255510, “Discovery of a class of calcium sensing receptor positive allosteric modulators; 1-(benzothiazol-2-yl)-1-phenylethanols” (Bioorg Med Chem Lett, 2010).
